Measured values taken from PMC7807167 (Methods (San Diego, Calif.), 2021).
Where two headings read alike, the source gives them in different places.

What was measured:
SARS-CoV-2 = assay type: cell-based; conditions: for inhibitory activity against SARS-CoV-2: concentration range tested; for anti-SARS-CoV-2 activity at 25 µM: Fig 6, Fig 7
ATCC Vero E6 cells = conditions: for Cytotoxicity: Vero E6, tested range up to 50 μM
SARS-CoV-2/MT020880 [1] = assay type: cell-based; conditions: for IC50_Viral Entry blocking assay: ‘Very wide’ = some activity at high concentrations too staggering to plot
SARS-CoV-2/MT020880 [2] = assay type: cell-based; conditions: for IC-50_Viral Spread assay: ‘Very wide’ = some activity at high concentrations too staggering to plot
3CLpro [3] = target: T1, 3CLpro (Severe acute respiratory syndrome coronavirus 2, UniProt P0DTD1); assay: 3CLpro enzyme inhibition assay; assay type: biochemical, SARS-CoV-2
In short: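 Inhibitor (0–1000 µM) preincubated about 5 min with 3CLpro (0.4 µM) in Tris-HCl pH 7.3, 1 mM EDTA, triplicate, 25 °C. Started with TVLQ-AMC (40 µM) at fixed concentration, shaken 5 s. Fluorescence (excitation 364 nm) read continuously over time.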

3CLpro [4] = target: T1, 3CLpro; assay: Preliminary compound screening for 3CLpro inhibitors; assay type: biochemical, SARS-CoV-2; conditions: four concentrations, 1–50 µM, 3CLpro 0.4 µM, TVLQ-AMC 40 µM
In short: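 Duplicate wells, 25 °C. Test compound (1–50 µM) or DMSO (0 µM) preincubated about 5 min with 3CLpro (0.4 µM) in Tris-HCl pH 7.3, 1 mM EDTA. Started with TVLQ-AMC (40 µM), shaken 5 s, emission 440 nm (excitation 364 nm) read 1 min–3 h. Controls: 6–8 DMSO wells, 2 no-enzyme wells. Two replicate screens; emission normalized to 0 µM at 3 h.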

| Molecule | inhibitory activity against SARS-CoV-2 (SARS-CoV-2) | Cytotoxicity (ATCC Vero E6 cells) | IC50_Viral Entry blocking assay (SARS-CoV-2/MT020880 [1]) | IC-50_Viral Spread assay (SARS-CoV-2/MT020880 [2]) | IC50 (3CLpro [3]) [µM] | activity in 3CLpro screening (rate of substrate cleavage) (3CLpro [4]) | anti-SARS-CoV-2 activity at 25 µM (SARS-CoV-2) [%] | concentration with high cytotoxicity (ATCC Vero E6 cells; ATCC E6 Vero cells, number of nuclei counted) [µM] | Percent inhibition at 50 µM (SARS-CoV-2/MT020880 [1]; viral entry assay, 50 µM) [%] | Percent inhibition at 50 µM (SARS-CoV-2/MT020880 [2]) [%] |
| --- | --- | --- | --- | --- | --- | --- | --- | --- | --- | --- |
| OC[C@H]1O[C@@H](O[C@@H]2[C@@H](CO)OC(O)(CO)[C@H]2O)[C@H](O)[C@@H](O)[C@H]1O (mixture of isomers) [Lactulose] | no observed inhibitory activity | Nontoxic within tested conc. range | nil | nil |  |  |  |  |  |  |
| NCC[C@H](O)C(=O)N[C@@H]1C[C@H](N)[C@@H](O[C@H]2O[C@H](CN)[C@@H](O)[C@H](O)[C@H]2O)[C@H](O)[C@H]1O[C@H]1O[C@H](CO)[C@@H](O)[C@H](N)[C@H]1O [Amikacin hydrate] |  | Nontoxic within tested conc. range | (Very wide) | (Very wide) |  |  |  |  |  |  |
| [H]/N=C(/N)SCCCn1cc(C2=C(c3cn(C)c4ccccc34)C(=O)NC2=O)c2ccccc21 [Bisindolylmaleimide IX] |  | Nontoxic within tested conc. range |  |  | 114 ± 5.2 | significant activity |  |  |  |  |
| O=C(CCCN1CCC(O)(c2ccc(Cl)cc2)CC1)c1ccc(F)cc1 [Haloperidol] |  | Non-toxic within tested conc. range |  |  |  | very mild activity | 9.8 |  |  |  |
| COCC(=O)Nc1c(I)c(C(=O)NCC(O)CO)c(I)c(C(=O)N(C)CC(O)CO)c1I (stereo not shown) [Iopromide] | no observed inhibitory activity | Nontoxic within tested conc. range | nil | nil |  |  |  |  |  |  |
| NC[C@@H]1O[C@H](O[C@H]2[C@@H](O)[C@H](O[C@@H]3[C@@H](O)[C@H](N)C[C@H](N)[C@H]3O[C@H]3O[C@H](CO)[C@@H](O)[C@H](O)[C@H]3N)O[C@@H]2CO)[C@H](N)[C@@H](O)[C@@H]1O [Paromomycin] |  | Nontoxic within tested conc. range |  | (Very wide) |  |  | 2.3 |  |  |  |
| C[C@@H]1O[C@@H](OC[C@H]2O[C@@H](Oc3c(-c4ccc(OCCO)c(OCCO)c4)oc4cc(OCCO)cc(O)c4c3=O)[C@H](O)[C@@H](O)[C@@H]2O)[C@H](O)[C@H](O)[C@H]1O [Troxerutin] |  | Nontoxic within tested conc. range | (Very wide) | (Very wide) |  |  | 2.8 |  |  |  |
| Ivermectin |  | Toxic above 50 µM |  |  |  |  |  | > 16.67 | 99 | 46 |
